# Test results reported in ChEMBL document CHEMBL3580633, “Benzoxaborole antimalarial agents. Part 4. Discovery of potent 6-(2-(alkoxycarbonyl)pyrazinyl-5-oxy)-1,3-dihydro-1-hydroxy-2,1-benzoxaboroles” (J Med Chem, 2015).
# Experiments:
# [1] = Terminal half life in CD1 mouse at 10 mg/kg, iv by HPLC coupled to tandem mass spectrometry; format: ADME, organism-based; settings: in vivo, read-out: beta t1/2 (converted)
# Outline: (§1)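 Adult female CD-1 mice were dosed 10 mg/kg by iv injection or 30 mg/kg by oral gavage, with the compound in 100% saline. Blood samples were collected and drug content was measured by HPLC-tandem MS.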
# [2] = AUC (0 to infinity) in CD1 mouse at 10 mg/kg, iv by HPLC coupled to tandem mass spectrometry; format: ADME, organism-based; design: dose 10 mg/kg, route intravenous, time infinity; settings: in vivo; outline: as §1
# [3] = Volume of distribution at steady state in CD1 mouse at 10 mg/kg, iv by HPLC coupled to tandem mass spectrometry; format: ADME, organism-based; settings: in vivo, read-out: Vdss; outline: as §1
# [4] = tested on: Mus musculus; experiment: Terminal half life in CD1 mouse assessed as 5-(1-hydroxy-1,3-dihydrobenzo[c][1,2]oxaborol-6-yloxy)pyrazine-2-carboxylic acid level at 5 mg/kg, po by HPLC coupled to tandem mass spectrometry; format: ADME, organism-based; settings: in vivo
# Outline: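 The parent ester was given to adult female CD-1 mice at 5 mg/kg, iv or by oral gavage, in PEG 400/dimethylacetamide/water (45/10/45, pH 5.8). Blood was sampled, and the acid formed from the ester in vivo was quantified by HPLC-tandem MS to derive its PK parameters.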
# [5] = tested on: Plasmodium berghei; experiment: Antiplasmodial activity against Plasmodium berghei infected in Swiss Webster mouse assessed as mouse survival at 3 mg/kg, po dosed once daily for 4 consecutive days beginning 1 hr after initial infection and measured on day 10 post infection by Giemsa staining method; format: functional
# Outline: (§2)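 Female Swiss Webster mice (about 20 g) infected ip with 6 × 10^6 P. berghei-infected erythrocytes. Oral gavage once daily for 4 days, starting 1 h after infection. Vehicle PEG300/propylene glycol/water (55/25/20 by weight). Giemsa-smear parasitemia counted daily from day 4. Mice euthanised above 50% parasitemia. Survival followed to day 21, 5 mice per dose, chloroquine 30 mg/kg as reference.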
# [6] = tested on: Plasmodium berghei; experiment: Antiplasmodial activity against Plasmodium berghei infected in Swiss Webster mouse assessed as mouse survival at 3 mg/kg, po dosed once daily for 4 consecutive days beginning 1 hr after initial infection and measured on day 9 post infection by Giemsa staining method
# [7] = tested on: Plasmodium berghei; experiment: Antiplasmodial activity against Plasmodium berghei infected in Swiss Webster mouse assessed as mouse survival at 33 mg/kg, po dosed once daily for 4 consecutive days beginning 1 hr after initial infection and measured on day 13 post infection by Giemsa staining method; format: functional
# Outline: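 Female Swiss Webster mice (about 20 g) were infected ip with 6 × 10^6 P. berghei-infected erythrocytes from a donor mouse. They were dosed by oral gavage once daily for 4 days, starting 1 h post-infection, in PEG 300/propylene glycol/water (55/25/20 by weight). Parasitemia was read daily on Giemsa smears from day 4, and mice were euthanized above 50% parasitemia. Percent survival was tracked to 21 days.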
# [8] = tested on: Plasmodium berghei; experiment: Antiplasmodial activity against Plasmodium berghei infected in Swiss Webster mouse assessed as mouse survival at 200 mg/kg, po dosed once daily for 4 consecutive days beginning 1 hr after initial infection and measured on day 6 post infection by Giemsa staining method; format: functional; outline: as §2
# [9] = tested on: Plasmodium berghei; experiment: Antiplasmodial activity against Plasmodium berghei infected in Swiss Webster mouse assessed as mouse survival at 200 mg/kg, po dosed once daily for 4 consecutive days beginning 1 hr after initial infection and measured on day 8 post infection by Giemsa staining method; format: functional; outline: as §2
# [10] = Stability in mouse liver microsomes assessed as compound remaining at 1 uM incubated for 1 hr in absence of NADPH by LC/MS/MS method; format: ADME
# Outline: (§3)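 Compound at 1 μM final (from a 1 mg/mL DMSO stock) was incubated with mouse or human liver microsomes (0.5 mg/mL protein) in 100 mM potassium phosphate, pH 7.4, at 37 °C with shaking, with or without 1 mM NADPH. Samples were taken over 0–120 min and tested in duplicate. Reactions were quenched with cold acetonitrile plus internal standard and analyzed by LC/MS/MS.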
# [11] = tested on: Liver microsome; experiment: Stability in human liver microsomes assessed as compound remaining at 1 uM incubated for 1 hr in absence of NADPH by LC/MS/MS method; format: ADME; outline: as §3
structure (smiles),measurement,setting,value
O=C(O)c1cnc(Oc2ccc3c(c2)B(O)OC3)cn1,half-life,[1],1.1 h
same,AUC(0-inf),[2],4300 ng·h/mL
same,Vd,[3],0.848 L/kg
COC(=O)c1cnc(Oc2ccc3c(c2)B(O)OC3)cn1,beta t1/2,[4],1.5 h
same,survival at 3 mg/kg,[5],40%
same,survival at 3 mg/kg,[6],40%
same,survival at 33 mg/kg,[7],0%
NC(=O)c1cnc(Oc2ccc3c(c2)B(O)OC3)cn1,survival at 200 mg/kg,[8],100%
same,survival at 200 mg/kg,[9],100%
same,Stability,[10],100%
same,Stability,[11],100%
